Numbering of substitutions follows the chain as printed. Activity calls are given as the source filed them. No cut-off for these calls is given here.

A word on the Kd: it is the free concentration of one partner at which half of the binding sites on the other are occupied at equilibrium, for simple one-to-one binding. High values mean a looser complex, low ones a tighter complex.

Test [1] addresses T1, Ubiquitin-conjugating enzyme E2 T (Homo sapiens) (UniProt Q9NPD8).
T1 sequence (whole entry): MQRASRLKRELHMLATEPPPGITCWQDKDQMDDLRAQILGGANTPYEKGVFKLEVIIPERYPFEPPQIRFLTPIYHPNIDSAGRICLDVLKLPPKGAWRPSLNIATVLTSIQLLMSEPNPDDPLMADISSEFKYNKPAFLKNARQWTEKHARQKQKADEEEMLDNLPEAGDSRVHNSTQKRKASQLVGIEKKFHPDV
The test can be described thus: Inhibition of full length N-terminal 6xHis-Smt3 tagged human Ube2T expressed in Escherichia coli BL21(DE3) assessed as FANCD2 ubiquitination after 15 mins in presence of fluorescently-labeled Ub/recombinant human E1/ATP by fluorescence assay. Summed up:
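Ube2T-driven FANCD2 monoubiquitination with E1, FANCL and fluorescently labelled ubiquitin, tested as a four-point titration. Gels were fluorescence-scanned, and the integrated intensity of the monoubiquitinated FANCD2 band was normalized to DMSO reactions. Three independent experiments, plotted as mean ± range.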

Test [2] relates to T2, Ubiquitin-conjugating enzyme E2 T (Homo sapiens), Q9NPD8 [P73K].
T2 sequence (whole entry): T1 sequence (whole entry) with P73K
The experiment in a line: Binding affinity to full length recombinant N-terminal 6xHis-Smt3 tagged human Ube2T P73K mutant expressed in Escherichia coli BL21(DE3) by ITC.

Test [3] has as its target T1, Ubiquitin-conjugating enzyme E2 T (Homo sapiens). The experiment in a line: Binding affinity to [1H-15N]-labeled N-terminal 6xHis-Smt3 tagged human Ube2T (1 to 154 residues) expressed in Escherichia coli BL21(DE3) by chemical shift perturbation assay.
For test [4] the target is unchanged. The experiment in a line: Inhibition of full length N-terminal 6xHis-Smt3 tagged human Ube2T expressed in Escherichia coli BL21(DE3) assessed as FANCD2 ubiquitination at 2.5 mM after 15 mins in presence of fluorescently-labeled Ub/recombinant human E1/FANCL in 0.05% Tween20 containing buffer by fluorescence assay.
In test [5] the target is Ubiquitin-conjugating enzyme E2 D3 (Homo sapiens) (UniProt P61077). The experiment in a line: Inhibition of UbcH5c (unknown origin) assessed as RNF4 ubiquitination at 2.5 mM after 15 mins in presence of fluorescently-labeled […] by fluorescence assay.
Ubiquitin-conjugating enzyme E2 D3 (Homo sapiens), sequence (P61077 whole entry, looked up): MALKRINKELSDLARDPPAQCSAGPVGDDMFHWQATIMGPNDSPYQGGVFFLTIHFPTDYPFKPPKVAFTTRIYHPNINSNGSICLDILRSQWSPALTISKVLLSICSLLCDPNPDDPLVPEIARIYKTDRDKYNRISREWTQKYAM
Test [6] has as its target T3, Ubiquitin-conjugating enzyme E2 T (Homo sapiens, UniProt Q9NPD8).
T3 sequence (Q9NPD8 whole entry): T1 sequence (whole entry)
The test can be described thus: Binding affinity to full length N-terminal 6xHis-Smt3 tagged human Ube2T expressed in Escherichia coli BL21(DE3) by ITC. On the technique in general: ITC needs no label: the signal is the heat of the interaction.

Consider `Nc1nc(-c2ccccc2)cs1`, for which the inhibition result in test [1] is “Dose-dependent effect”. Also, the result in test [2] was Active. The Activity result in test [3] was “Dose-dependent effect”. In test [4], the inhibition entry was “Active”. Further, in test [5], the inhibition entry was “inactive”.
Take `NC(=O)c1ccc(-c2ccccn2)s1`: the Activity entry in test [3] is “Dose-dependent effect”.
Take `N#Cc1cc(-c2ccccc2)oc1N`: the Activity result in test [3] was “Dose-dependent effect”.
As to `NCc1nc2ccccc2s1`, the inhibition entry in test [1] is “Dose-dependent effect”. The Activity result in test [3] is “Dose-dependent effect”. The compound also registered a Kd in test [6] of 1.3 mM. Besides, in test [4], the inhibition entry is “Active”. Besides, the inhibition entry in test [5] is “inactive”.
As for `NC(=O)C1CCCc2c1[nH]c1ccc(Cl)cc21` (configuration not stated), in test [1], the inhibition entry is “Dose-dependent effect”. The outcome in test [2] was Active. Further, in test [3], the Activity entry was “Dose-dependent effect”. Moreover, in test [4], the inhibition result was “Active”. Moreover, the inhibition entry in test [5] is “inactive”.

Values taken from ChEMBL document CHEMBL4043089, “Allosteric Targeting of the Fanconi Anemia Ubiquitin-Conjugating Enzyme Ube2T by Fragment Screening” (J Med Chem, 2017).
